A word on the inhibition: it is the relative decrease from the control value, in per cent.

Test [1] is described as follows: inhibitors of TNFa-induced NFkB p65 translocation, primary screen, imaging, HUVEC, MLSMR starter and 10KST1 sets (AID 438;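 active means inhibition above 20% together with a positive visual image hit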;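 further: compound added about 3h40 before a 20 min TNFalpha stimulation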;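 on inhibition: signal is the nuclear over cytoplasmic p65 intensity ratio per well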). The conditions noted are these: HUVEC TNFa-induced p65 nuclear translocation; cell count: measured here: nuclei count (cytotoxicity indicator), at 2.08 µM; inhibition: at 2 µM, stronger effect = higher value, 0% TNFa-plus-vehicle, 100% no-TNFa wells.
A short description of test [2]: inhibitors of mutant huntingtin aggregation, primary screen, imaging, exon1htt(103Q)mCFP cells, high-content imaging (AID 483;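 active means visual image review flags a hit and inhibition of aggregation exceeds 20%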;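 further: compound exposure lasted 3 days before fixation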;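 on nuclei count: percent of the per-plate median nuclei count of sample wells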). The settings on record: exon1htt(103Q)mCFP cell line, aggregate imaging, at 2 µM; inhibition of aggregation: stronger effect = higher value; nuclei count: measured here: cell count, toxicity.
The nature of test [3]: inhibitors of E-selectin induction by TNFa, primary screen, imaging, HUVEC, immunofluorescence, MLSMR starter and 10KST1 sets (AID 487;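 active means visually confirmed hit in the image check and inhibition above 20%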;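 on inhibition: signal is fraction of cell area covered by stained E-selectin grains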;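 on nuclei count: 100% = median nuclei count of all wells on the same plate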). The conditions noted are these: HUVEC TNFalpha-induced E-selectin immunofluorescence imaging, at 2 µM; inhibition: stronger effect = higher value; nuclei count: measured here: cell number, toxicity.
Test [4] addresses Voltage-gated potassium channel subunit beta-2 (Rattus norvegicus) (UniProt P62483). Nature of the test: KvBeta enzyme negative modulators, primary screen, biochemical, NADPH fluorescence (AID 622;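 active means fluorescence slope higher than the sample average by over 3 SD, cut at about -0.22 in these data, passing the limit was not always enough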;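 further: slope of raw intensity against log time taken from 70 to 1610 s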). The settings on record: recombinant KvBeta, 4-cyanobenzaldehyde reduction, at 10 µM, stronger effect = higher value.
For test [5] the target is unchanged. In words: KvBeta positive modulators, primary screen, biochemical, NADPH fluorescence (AID 623;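 active means NADPH fluorescence slope more negative than the mean of all samples by about 3 SD, 99.7% confidence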;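 further: fluorescence intensity change per second fitted from 20 to 320 s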). The settings on record: Recombinant KvBeta, NADPH fluorescence decrease slope, 10 min; at 10 µM; stronger effect = lower value.
Test [6] addresses Muscarinic acetylcholine receptor M4 (Homo sapiens) (UniProt P08173). Nature of the test: compounds altering M4/GIRK thallium flux, either direction, primary screen, M4 allosteric agonist project, cell-based, HEK293 M4/GIRK, BTC-AM (AID 625;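 active means fluorescence slope after compound addition differing from the mean of all tested samples at 99.7% confidence, mostly higher but some lower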;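 further: thallium influx through GIRK channels coupled to M4 in HEK293 cells with BTC-AM dye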). The conditions noted are these: at 10 µM, actives lie on both sides. A digest of the protocol:
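Material – HEK293 cells with M4 receptor and GIRK channels · Buffer or medium – pH 7.3 thallium assay buffer · Doses – one dose, 10 µM final · Timing – cells overnight at 37 °C, BTC-AM loading 1 h, reads 2 min total · Measured by – kinetic fluorescence with BTC-AM dye · Controls – carbachol and DMSO controls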

Test [7] in a line: inhibitors of Sendai virus-induced IRF3 signaling, primary screen, TLR/RLR signaling modifier project, cell-based, Sendai virus stimulus, luciferase, 10K MLSCN set (AID 602276;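 active means inhibition at or above 50% at 10 µM; inactive means inhibition below 50%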;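 further: firefly luciferase from ISG56 promoter only with Renilla not read in this screen; 0% = Sendai virus plus DMSO and 100% = medium plus DMSO without virus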). The conditions noted are these: HEK293 RL24 IRF3 luciferase reporter, at 10 µM, stronger effect = higher value. (In general: Reporter assays use an easily measured gene product as a stand-in for the process of interest.)

A short description of test [8]: inhibitors of poly I:C-induced TLR3 signaling, primary screen, cell-based, poly I:C stimulus, luciferase, 10K MLSCN set (AID 602277). The settings on record: HEK293-TLR3 RL24 IRF3 luciferase reporter, at 10 µM, stronger effect = higher value.

Active and inactive are the calls of the source.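 How the source made its calls, unless noted: active means inhibition of the reporter signal at or above 50%; inactive means inhibition below 50%.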

Voltage-gated potassium channel subunit beta-2 (Rattus norvegicus), sequence (P62483 whole entry, looked up): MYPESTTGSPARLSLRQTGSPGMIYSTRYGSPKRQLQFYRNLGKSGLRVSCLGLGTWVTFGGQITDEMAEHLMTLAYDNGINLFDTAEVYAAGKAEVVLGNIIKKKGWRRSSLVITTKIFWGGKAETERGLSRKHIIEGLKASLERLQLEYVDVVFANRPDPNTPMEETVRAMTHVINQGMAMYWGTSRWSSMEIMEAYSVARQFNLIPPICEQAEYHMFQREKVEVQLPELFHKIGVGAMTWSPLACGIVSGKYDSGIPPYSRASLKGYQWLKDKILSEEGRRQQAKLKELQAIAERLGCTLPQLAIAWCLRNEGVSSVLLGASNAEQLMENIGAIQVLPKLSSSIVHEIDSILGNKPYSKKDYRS
Muscarinic acetylcholine receptor M4 (Homo sapiens), sequence (P08173 whole entry, looked up): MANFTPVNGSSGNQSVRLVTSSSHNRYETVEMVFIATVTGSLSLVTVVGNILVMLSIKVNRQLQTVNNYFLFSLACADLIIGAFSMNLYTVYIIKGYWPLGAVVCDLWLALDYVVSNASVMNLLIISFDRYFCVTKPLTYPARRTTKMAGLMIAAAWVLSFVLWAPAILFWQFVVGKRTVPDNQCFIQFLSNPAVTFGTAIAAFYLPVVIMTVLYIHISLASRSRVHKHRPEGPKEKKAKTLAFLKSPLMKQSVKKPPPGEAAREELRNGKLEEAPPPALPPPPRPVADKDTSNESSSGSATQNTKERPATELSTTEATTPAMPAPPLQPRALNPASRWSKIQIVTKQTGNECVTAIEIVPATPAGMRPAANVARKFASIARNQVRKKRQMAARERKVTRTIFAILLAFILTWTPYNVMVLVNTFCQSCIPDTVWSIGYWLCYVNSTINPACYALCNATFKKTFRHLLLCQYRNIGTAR

Take `Cc1ccccc1CS(=O)(=O)Cc1ccc(C(=O)NCCCN2CCOCC2)o1`: in test [1], the cell count was found to be 434. Also, the inhibition is 5% (inactive) in test [1], -156% (inactive) in test [3], -17.1% (inactive) in test [7] and -16.4% (inactive) in test [8]. In addition, in test [2], the inhibition of aggregation was -1.9% (inactive). For the same compound, the nuclei count was determined as 99% in test [2] and 120% in test [3]. Also, the fluorescence slope in test [4] was -0.586 (inactive); in test [6] it was 0.00703 (inactive). Further, the NADPH fluorescence slope in test [5] is -2.7e-05 (inactive).

Consider `COCCn1c(SCC(=O)Nc2nnc(C)s2)nnc1-c1ccncc1`, for which the cell count in test [1] amounted to 564. Also, the inhibition was -7.5% (inactive) in test [1], -32.1% (inactive) in test [3], 18.4% (inactive) in test [7] and -2.25% (inactive) in test [8]. For the same compound, the inhibition of aggregation in test [2] was 7.7% (inactive). The values for the nuclei count in test [2] and in test [3] were 99.2% and 115%, respectively. Besides, the fluorescence slope is -0.172 (inactive) in test [4] and 0.00934 (inactive) in test [6]. In addition, the NADPH fluorescence slope in test [5] is -1.8e-05 (inactive).

On to `CC(C)(C)NC(=O)C(c1ccco1)N(C(=O)Cn1nnc(-c2ccc(F)cc2)n1)c1ccccc1` (centres undefined), for which the cell count in test [1] was 422. The inhibition in test [1] is 9.2% (inactive); in test [3], -146% (inactive); in test [7] it was 15.8% (inactive); in test [8] it was 26.6% (inactive). The inhibition of aggregation in test [2] was -1.8% (inactive). The nuclei count in test [2] came to 99.8%; in test [3], 122%. The fluorescence slope in test [4] was -0.551 (inactive); in test [6] it was 0.00525 (inactive). Moreover, the NADPH fluorescence slope in test [5] was 8.1e-06 (inactive).

As for `Cc1cc(C)nc(N2CCC(C(=O)NCc3cccc(C(F)(F)F)c3)CC2)n1`, in test [1], the cell count is 441. For the same compound, the inhibition in test [1] was 7.1% (inactive); in test [3] it was 45.5% (inactive); in test [7] it was 11.9% (inactive); in test [8] it was 14% (inactive). Moreover, the inhibition of aggregation in test [2] is -55.6% (inactive). Further, the figures for the nuclei count in test [2] and in test [3] were 85.9% and 85.1%, respectively. For the same compound, the fluorescence slope is -0.227 (inactive) in test [4] and 0.00567 (inactive) in test [6]. Moreover, the NADPH fluorescence slope in test [5] is -4.8e-06 (inactive).

Take `COCCOC(=O)C1=C(C)Nc2ncnn2C1c1ccc(F)cc1` (centres undefined): the cell count in test [1] was 743. The inhibition in test [1] was -0.4% (inactive); in test [3], 12.9% (inactive); in test [7], 6.2% (inactive); in test [8], 19.4% (inactive). Moreover, in test [2], the inhibition of aggregation was 24.6% (inactive). Besides, the values for the nuclei count in test [2] and in test [3] were 71.5% and 124%, respectively. Further, the figures for the fluorescence slope in test [4] and in test [6] were -0.369 (inactive) and 0.00592 (inactive), respectively. Besides, the NADPH fluorescence slope in test [5] is -0.000107 (inactive).

Take `CCc1ccc(NS(=O)(=O)c2ccc3[nH]cc(C(=O)N4CCCCC4)c(=O)c3c2)cc1`: in test [1], the cell count came out at 672. For the same compound, the inhibition was 13.7% (inactive) in test [1], 2.5% (inactive) in test [3], 20.2% (inactive) in test [7] and 24.4% (inactive) in test [8]. The inhibition of aggregation in test [2] was 14.2% (inactive). Further, the nuclei count came out at 86% in test [2] and 81.2% in test [3]. Besides, the fluorescence slope was -0.562 (inactive) in test [4] and 0.00784 (inactive) in test [6]. Further, the NADPH fluorescence slope in test [5] is -5.7e-05 (inactive).

For the compound `Cc1nc(SCC(=O)c2c[nH]c3ccccc23)n[nH]1`, the cell count in test [1] was 339. Moreover, the inhibition in test [1] was -6.5% (inactive); in test [3], -81.8% (inactive); in test [7] it was 17.1% (inactive); in test [8] it was 14.3% (inactive). Further, in test [2], the inhibition of aggregation is -7.8% (inactive). Also, the nuclei count came to 103% in test [2] and 76.3% in test [3]. Further, the results for the fluorescence slope in test [4] and in test [6] were -0.472 (inactive) and 0.00544 (inactive), respectively. In addition, in test [5], the NADPH fluorescence slope was -6.1e-05 (inactive).

With `C=CCn1c(=O)/c(=C/c2ccc(O)cc2)s/c1=C(/C#N)c1nnc2n1CCCCC2`, the cell count in test [1] is 483. Further, the inhibition in test [1] is -0.5% (inactive); in test [3], -5.3% (inactive); in test [7], 17.7% (inactive); in test [8], -30% (inactive). Further, the inhibition of aggregation in test [2] is 11.1% (inactive). Moreover, the nuclei count came out at 112% in test [2] and 116% in test [3]. The fluorescence slope in test [4] was -0.332 (inactive); in test [6], 0.00728 (inactive). Also, the NADPH fluorescence slope in test [5] is -4.5e-05 (inactive).

On to `O=C(OCC(=O)c1c[nH]c2ccccc12)C1=COCCO1`, for which the cell count in test [1] worked out at 579. Besides, the inhibition in test [1] was -6.9% (inactive); in test [3], -1% (inactive); in test [7] it was -19.9% (inactive); in test [8], -100% (inactive). For the same compound, the inhibition of aggregation in test [2] is -9.2% (inactive). For the same compound, the values for the nuclei count in test [2] and in test [3] were 100% and 69.3%, respectively. Besides, the fluorescence slope in test [4] was -0.271 (inactive); in test [6], 0.00653 (inactive). Besides, the NADPH fluorescence slope in test [5] is -5.8e-05 (inactive).

As to `COC(=O)C1(C(=O)OC)Sc2ccccc2C1=O`, the cell count in test [1] was found to be 427. The inhibition in test [1] was -11.6% (inactive); in test [3], 30.1% (inactive); in test [7] it was 13% (inactive); in test [8] it was 17.2% (inactive). Further, in test [2], the inhibition of aggregation was 12.5% (inactive). Further, the nuclei count came out at 75.3% in test [2] and 97.1% in test [3]. For the same compound, the fluorescence slope in test [4] is -0.571 (inactive); in test [6], 0.0074 (inactive). Also, the NADPH fluorescence slope in test [5] was 1.6e-05 (inactive).

`Cc1ccc(Nc2nnns2)cc1C`: in test [1], the cell count was 758. For the same compound, the inhibition in test [1] was 5% (inactive); in test [3] it was -52.7% (inactive); in test [7] it was 6.92% (inactive); in test [8] it was 7.21% (inactive). Also, the inhibition of aggregation in test [2] was -5% (inactive). The nuclei count in test [2] worked out at 105%; in test [3] it was 116%. For the same compound, the fluorescence slope in test [4] was -0.58 (inactive); in test [6] it was 0.00717 (inactive). In addition, the NADPH fluorescence slope in test [5] was 1.4e-05 (inactive).

Take `Cc1nnc(NC2CCCCC2)[nH]c1=O`: the cell count in test [1] came to 358. Further, the inhibition is 5.3% (inactive) in test [1], -59.1% (inactive) in test [3], 12.6% (inactive) in test [7] and 14.5% (inactive) in test [8]. The inhibition of aggregation in test [2] was -1.6% (inactive). Also, the nuclei count turned out to be 103% in test [2] and 115% in test [3]. The fluorescence slope in test [4] is -0.592 (inactive); in test [6], 0.00733 (inactive). In addition, in test [5], the NADPH fluorescence slope is -3.6e-05 (inactive).

Regarding `CC1(c2ccncc2)Nc2ccccc2-c2nc3ccccc3n21` (centres undefined), in test [1], the cell count was 394. Besides, the inhibition in test [1] is -13.4% (inactive); in test [3] it was -182% (inactive); in test [7], 6.46% (inactive); in test [8], -10% (inactive). The inhibition of aggregation in test [2] is 6.2% (inactive). Besides, the nuclei count in test [2] turned out to be 69.9%; in test [3] it was 122%. In addition, the fluorescence slope is -0.454 (inactive) in test [4] and 0.00581 (inactive) in test [6]. The NADPH fluorescence slope in test [5] is -2.1e-05 (inactive).

As to `O=C1c2ccccc2NC(c2ccco2)N1O` (centres undefined), the cell count in test [1] is 426. Besides, the inhibition in test [1] was 3% (inactive); in test [3], -169% (inactive); in test [7], 8.36% (inactive); in test [8], 10.8% (inactive). Also, the inhibition of aggregation in test [2] was -3.7% (inactive). Besides, the nuclei count in test [2] was found to be 110%; in test [3] it was 132%. Also, the fluorescence slope is -0.579 (inactive) in test [4] and 0.006 (inactive) in test [6]. The NADPH fluorescence slope in test [5] is -2.1e-05 (inactive).
